MEKK2 mut-MEK5 = signal of MEK5 binding to mutant human MEKK2 PB1 domain; bead flow cytometry, Alexa488-MEK5 binding to MEKK2 mutant; percent response, % at 10 µM; actives 0.35% (n = 290,000); in the data active = percent response above about 24%, passing the limit was not always enough
MEKK3 PB1 HTS = modulators (inhibitors or enhancers) of MEK5 binding to human MEKK3 PB1 domain | bead-based flow cytometry, Alexa488-MEK5 binding to MEKK3; actives lie on both sides; 0 = blocked by unlabeled MEK5, 100 = vehicle | binding response (% of control), % at 10 µM | actives 1.4% (n = 290,000);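 active = binding response more than 3 SD above or below the average of its plate-row segment, actives on both sides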;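 note: Alexa488 bead fluorescence after subtracting the streptavidin-only scavenger bead signal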
ABCB1 block = blocks JC-1 efflux by human ABCB1 transporter; P08183; CCRF-Adr cells, flow cytometry; inhibition, % at 6.6 µM; actives 0.067% (n = 190,000); AID 1326; in the data active = inhibition above about 40%;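 note: 0% = vehicle and 100% = reference inhibitor; higher value means more JC-1 retained so stronger ABCB1 efflux block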
Target sequence (P08183 whole entry, looked up): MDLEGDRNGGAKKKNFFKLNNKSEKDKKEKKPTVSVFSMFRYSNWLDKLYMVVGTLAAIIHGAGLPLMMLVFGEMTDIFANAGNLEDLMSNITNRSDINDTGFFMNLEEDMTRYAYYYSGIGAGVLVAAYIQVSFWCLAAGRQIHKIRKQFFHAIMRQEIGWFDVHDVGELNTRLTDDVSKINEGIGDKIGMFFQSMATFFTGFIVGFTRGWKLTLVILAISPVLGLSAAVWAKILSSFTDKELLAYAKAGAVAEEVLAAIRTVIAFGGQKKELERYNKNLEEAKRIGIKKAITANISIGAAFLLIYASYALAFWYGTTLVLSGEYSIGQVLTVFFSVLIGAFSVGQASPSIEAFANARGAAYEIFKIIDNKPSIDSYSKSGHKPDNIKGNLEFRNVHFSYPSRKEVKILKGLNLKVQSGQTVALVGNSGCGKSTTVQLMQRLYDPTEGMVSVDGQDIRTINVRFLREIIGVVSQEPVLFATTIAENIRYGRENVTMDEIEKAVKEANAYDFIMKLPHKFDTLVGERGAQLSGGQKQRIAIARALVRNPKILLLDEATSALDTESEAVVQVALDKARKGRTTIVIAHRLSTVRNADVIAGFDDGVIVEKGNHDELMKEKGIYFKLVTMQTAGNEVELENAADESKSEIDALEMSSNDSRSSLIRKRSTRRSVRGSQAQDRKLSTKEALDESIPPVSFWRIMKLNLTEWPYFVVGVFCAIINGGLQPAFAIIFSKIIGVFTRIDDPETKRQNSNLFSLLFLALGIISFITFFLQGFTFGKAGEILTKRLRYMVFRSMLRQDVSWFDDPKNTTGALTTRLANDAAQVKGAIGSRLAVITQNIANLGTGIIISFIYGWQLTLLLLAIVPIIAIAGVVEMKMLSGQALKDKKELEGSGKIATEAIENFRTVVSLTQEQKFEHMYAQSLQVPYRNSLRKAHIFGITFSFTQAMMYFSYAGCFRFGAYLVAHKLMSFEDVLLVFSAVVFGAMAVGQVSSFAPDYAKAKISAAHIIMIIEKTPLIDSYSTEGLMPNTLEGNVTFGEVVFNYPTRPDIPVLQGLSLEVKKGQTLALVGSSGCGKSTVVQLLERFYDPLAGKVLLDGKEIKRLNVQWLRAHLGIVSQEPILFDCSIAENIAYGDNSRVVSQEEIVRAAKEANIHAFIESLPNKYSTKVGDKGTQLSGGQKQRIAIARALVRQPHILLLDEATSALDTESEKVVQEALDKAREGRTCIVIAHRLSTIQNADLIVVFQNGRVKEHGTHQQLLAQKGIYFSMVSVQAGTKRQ
ABCG2 block = human ABCG2 inhibition, ABCB1 as counter-screen; Q9UNQ0; IgMXP3 cells, JC-1 efflux, flow cytometry; inhibition, % at 6.6 µM; actives 0.1% (n = 190,000); AID 1325;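 active = inhibition above 80%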;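 note: 0% = DMSO and 100% = nicardipine control wells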
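Test system: IgMXP3 cells (ABCG2) mixed with DDAO far-red-labelled CCRF-Adr cells (ABCB1). Reagent: JC-1 transporter substrate. Compound dosing: single test compound dose, 6.6 µM final. Times: 10 min compound exposure, 25 °C. Detection: flow cytometry of retained JC-1 fluorescence. Read-out basis: efflux inhibition in percent versus controls. Controls: nicardipine and DMSO wells.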
Efflux pump mplx = blocks antifungal efflux pumps in multiplex yeast assay. S. cerevisiae Candida pump triplex, Nile Red efflux. inhibition, % at 10 µM. actives 0.44% (n = 330,000). AID 485275;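 active = plate passing quality check with inhibition over a set limit, or well fluorescence over plate mean plus 4 SD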;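 note: Nile Red retained in pooled yeast measured as flow cytometry median fluorescence; 0% = buffer negative control and 100% = Enniatin B positive control; higher means more Nile Red kept so more efflux inhibition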
MEKK2wt PB1 HTS = raises or lowers MEK5 binding to wildtype human MEKK2 PB1 domain; actives 1.1% (n = 290,000); binding response (% of control), % at 10 µM; bead flow cytometry, Alexa488-MEK5 binding to MEKK2 WT; actives lie on both sides; AID 1531; Q9Y2U5; in the data active = binding response below about 67% or above about 130%
MEKK2wt confirm = raises or lowers MEK5 binding to wildtype human MEKK2, retest; shares compounds with MEKK3 PB1 HTS; binding response (% of control), % at 10 µM; actives 2.4% (n = 5,900); bead flow cytometry, Alexa488-MEK5 binding to MEKK2 WT; actives lie on both sides; in the data active = binding response below about 16% or above about 210%; inactive = in between
MEKK2mut confirm = signal of MEK5 binding to mutant human MEKK2, retest. shares compounds with MEKK3 PB1 HTS. bead flow cytometry, Alexa488-MEK5 binding to MEKK2 mutant. percent response, % at 10 µM. actives 2% (n = 5,900); in the data active = percent response mostly above about 71%, no sharp cut-off; inactive = mostly below about 38%;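 note: higher means compound restores mutant binding toward wildtype level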
MEKK3 confirm = MEKK3-MEK5 PB1 inhibition, single concentration confirmation; shares compounds with MEKK3 PB1 HTS; bead flow cytometry, Alexa488-MEK5 binding to MEKK3; active compounds read low; AID 1894; actives 1.8% (n = 5,900); binding response (% of control), % at 10 µM;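 active = binding response below 72% of control, or above a set upper limit, though filed actives all read lower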;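 note: 100% = DMSO only wells and 0% = binding blocked by excess unlabeled MEK5; lower values mean stronger disruption of MEK5 binding to MEKK3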
Numbers without * were called inactive; . = no result given; [ ] = dose if it differs, or a comment. A selection: hits, their analogues and other compounds. The true share with any hit is near 2.5%.

SMILES	MEKK2 mut-MEK5	MEKK3 PB1 HTS	ABCB1 block	ABCG2 block	Efflux pump mplx	MEKK2wt PB1 HTS	MEKK2wt confirm	MEKK2mut confirm	MEKK3 confirm
O[C@@H](c1cc(C(F)(F)F)nc2c(C(F)(F)F)cccc12)[C@H]1CCCCN1	.	.	.	.	0	.	.	.	.
CCc1nnc(NC(=O)Cc2c[nH]c3ccccc23)s1	7	138*	0	3	0	121	103	5	107
CS(=O)(=O)c1ccc(Cl)c(NC(=O)COC(=O)CCCN2C(=O)c3cccc4cccc(c34)C2=O)c1	.	.	.	.	0	.	.	.	.
O=C(O)CCCCCNS(=O)(=O)c1ccc2c3c(cccc13)C(=O)N2	10	106	.	.	0	105	.	.	.
O=C(/C=C/c1ccc(OC(F)F)cc1)Nc1cccc(S(=O)(=O)N2CCOCC2)c1	-1	104	.	.	0	104	.	.	.
CCc1noc(C)c1C(=O)N1CCN(S(=O)(=O)c2c(C)c(C)cc(C)c2C)CC1	.	.	.	.	0	.	.	.	.
S=c1[nH]c2ccccc2o1	0	102	0	-1	0	103	.	.	.
COc1ccc(CCN2CCCC(CN(C)Cc3cc(Cl)c(O)c(OC)c3)C2)cc1 (stereo not drawn)	25*	112	.	.	0	135*	132	24	107
NCCCCCCNS(=O)(=O)c1cccc2c(Cl)cccc12	10	116	.	.	0	140*	112	2	98
Cc1cc(C)n(-c2nc(SCCN(C)C)c3c4c(sc3n2)CCCC4)n1	49*	124*	2	2	1	211*	152	28	98
COc1ccc(CNC(=O)CN(Cc2ccc(F)cc2)C(=O)c2csnn2)cc1	5	148*	0	0	0	124	98	-2	97
CN(C)CCCN1c2ccccc2Sc2ccc(Cl)cc21	13	102	0	0	0	153*	149	27	107
Cc1occc1-c1nnc(SCC(=O)N2CCOCC2)o1	-18	2.0*[inhibitor]	0	0	0	3.0*[inhibitor]	102	-1	102
COc1cc(O)c(C(CC(=O)N2CCCCC2)c2ccc3c(c2)OCO3)c(OC)c1 (stereo not drawn)	4	122	.	.	0	140*	102	-1	103
CCN(CC)C(=O)c1cn(-c2cccc(OC)c2)c(=O)c2ccccc12	14	112	.	.	0	113	.	.	.
O=C(Nc1c2c(nn1-c1ccccc1)CS(=O)(=O)C2)c1cc2ccccc2o1	-6	95	.	.	0	96	.	.	.
N#CCC(=O)Nc1ccc(C(=O)OCC(=O)Nc2ccccc2-c2ccccc2)cc1	33	141*	0	1	0	121	103	2	102
O=C(c1ccc(Cl)cc1)C1CCCN(Cc2cnn(-c3ccccc3)c2)C1 (stereo not drawn)	36	100	1	0	0	148*	126	14	105
O=[N+]([O-])c1ccc(/C=N/Nc2nc(N3CCCCCC3)nc(N3CCCCCC3)n2)o1	4	105	0	3	0	109	.	.	.
SC(COCc1ccccc1)CN1CCN(Cc2ccc3c(c2)OCO3)CC1 (stereo not drawn)	42	108	2	19	0	142*	168	31	107
CCn1cc(/C=C2\SC(=O)N(CC(=O)Nc3ccc4c(c3)OCO4)C2=O)c2ccccc21	14	102	0	-1	0	100	.	.	.
CC(C)(C)NCC(O)CON=C1c2ccccc2-c2ccccc21 (stereo not drawn)	-6	91	1	0	0	106	.	.	.
CCOc1ccccc1-n1c(SCC(=O)N2CCCc3ccccc32)nnc1-c1cccnc1	-1	132*	2	8	0	104	112	4	105
CC1(C)Cc2c(C#N)c(N)sc(=S)c2CS1	-21	85	-1	-2	0	56*[inhibitor]	79	-10	97
Cc1nc(SCC(=O)Nc2nc3ccccc3s2)c(C#N)c(C)c1C	-2	96	0	-1	0	97	.	.	.
SMILES	MEKK2 mut-MEK5	MEKK3 PB1 HTS	ABCB1 block	ABCG2 block	Efflux pump mplx	MEKK2wt PB1 HTS	MEKK2wt confirm	MEKK2mut confirm	MEKK3 confirm
CCCCC(=O)NCCNc1nc2c(c(=O)n(C)c(=O)n2C)n1Cc1ccccc1	-14	2.0*[inhibitor]	0	1	0	2.0*[inhibitor]	109	5	104
O=C(O)c1ccc(/C=N/N2CCN(C3c4ccccc4-c4ccccc43)CC2)cc1	0	96	.	.	0	94	.	.	.
CCCCN(C(=O)CSc1nnc2ccccn12)c1c(N)n(Cc2ccccc2)c(=O)[nH]c1=O	0	128*	0	2	0	106	108	7	102
COc1ccc(-c2csc(COC(=O)C(C)(C)C)n2)cc1	-2	95	.	.	0	99	.	.	.
Cc1ccc(OCc2cc(C(=O)NCC3COCCO3)no2)cc1C (stereo not drawn)	8	101	.	.	0	102	.	.	.
CC(C)(C)c1nnc(NC(=O)c2ccc3c(c2)OCO3)s1	-2	97	.	.	0	94	.	.	.
NS(=O)(=O)c1ccc(CCNCc2cc(Cl)ccc2OCc2ccccc2)cc1	6	108	.	.	0	144*	135	20	106
O=c1oc2ccccc2nc1/C=C(O)/C=C\c1ccccc1	-28	82*[inhibitor]	0	-1	0	61*[inhibitor]	77	-15	100
N/C(COc1cc(Cl)cc(Cl)c1)=N\O	25	135*	.	.	0	115	105	-2	107
Cc1ccc(NC(=O)COc2ccccc2CNC(C)(C)CC(C)(C)C)cc1	16	105	1	1	-2	141*	137	17	105

Screening data: PubChem, NMMLSC
